# Assay results from different studies.
# Compare with care: the assays were run in different laboratories.
# IDE: Insulin-degrading enzyme (IDE, Homo sapiens, UniProt P14735)
# Tumor necrosis factor receptor superfamily member 9: Tumor necrosis factor receptor superfamily member 9 (Homo sapiens, UniProt Q07011)
# CSF1R: Macrophage colony-stimulating factor 1 receptor (CSF1R, Homo sapiens, UniProt P07333)
SMILES,target,assay,conditions,quantity,result
CCCCCCN(CC(=O)O)CC(=O)N[C@@H](Cc1c[nH]cn1)C(=O)OC,IDE,"enzyme activity, inhibitor, fluorescence",,IC50,400 nM
Nc1nc2c(ncn2[C@@H]2O[C@H](COP(=O)(O)OP(=O)(O)OP(=O)(O)OC[C@H]3O[C@@H](n4cnc5c(=O)[nH]c(N)nc54)[C@H](O)[C@@H]3O)[C@@H](O)[C@H]2O)c(=O)[nH]1,"Gem-associated protein 5 (Homo sapiens, UniProt Q8TEQ6)","binding, ITC",,Kd,140000 nM
CCCC[C@@H]1NC(=O)[C@H](Cc2ccc(O)cc2)NC(=O)[C@@H]2CCCN2C(=O)[C@H](CC(=O)O)NC(=O)[C@H](C)NC(=O)[C@H](Cc2ccccc2)NC(=O)[C@@H]2CSCCC(=O)N3CN(CN(C3)C(=O)CCSC[C@@H](C(=O)N[C@@H](CNC(=O)CCc3cn(CC(=O)N[C@H]4CSCCC(=O)N5CN6CN(C5)C(=O)CCSC[C@H](NC(=O)[C@@H](CC(=O)O)NC(=O)[C@H](Cc5cccc7ccccc57)NC(=O)[C@@H]5CCCN5C4=O)C(=O)N[C@@H](CCSC)C(=O)N[C@@H](CCCCNC(=N)N)C(=O)N[C@@H](CC(=O)O)C(=O)N[C@@H](Cc4c[nH]c5ccccc45)C(=O)N[C@@H](CO)C(=O)N[C@@H]([C@@H](C)O)C(=O)N4CCC[C@H]4C(=O)N4C[C@H](O)C[C@H]4C(=O)N[C@@H](Cc4c[nH]c5ccccc45)C(=O)N[C@H](C(N)=O)CSCCC6=O)nn3)C(N)=O)NC1=O)C(=O)CCSC[C@H](NC(C)=O)C(=O)N[C@@H](CC(C)(C)C)C(=O)N1CCC[C@H]1C(=O)N[C@@H](CCC(=O)O)C(=O)N[C@H](C)C(=O)N1CCC[C@H]1C(=O)N[C@@H](Cc1ccc(O)cc1)C(=O)N2,Tumor necrosis factor receptor superfamily member 9,"binding, SPR",,Kd,3.5 nM
CC(C)C[C@H](NC(=O)[C@H](Cc1ccccc1)NC(=O)[C@H](Cc1ccc(O)cc1)NC(=O)CNC(=O)[C@H](CCCNC(=N)N)NC(=O)[C@H](CO)NC(=O)[C@H](CCC(N)=O)NC(=O)[C@H](CO)NC(=O)[C@H](C)NC(=O)[C@H](Cc1ccccc1)NC(=O)[C@@H]1CCCN1C(=O)[C@H](CO)NC(=O)[C@H](CCC(N)=O)NC(=O)[C@H](Cc1ccccc1)NC(=O)[C@H](CCC(=O)O)NC(=O)[C@H](CCC(=O)O)NC(=O)[C@H](CC(=O)O)NC(=O)[C@@H](NC(=O)[C@H](CCCNC(=N)N)NC(=O)[C@@H](N)Cc1ccccc1)C(C)C)C(=O)N[C@@H](Cc1ccccc1)C(=O)N[C@@H](CCCNC(=N)N)C(=O)N1CCC[C@H]1C(=O)N[C@@H](CCCNC(=N)N)C(=O)N[C@@H](CC(N)=O)C(N)=O,"Neuromedin-U receptor 2 (NMUR2, Homo sapiens, UniProt Q9GZQ4)","inositol phosphate, agonist",,EC50,0.166 nM
COC(=O)[C@H](Cc1c[nH]cn1)NC(=O)CN(CC(=O)O)Cc1ccc2ccccc2c1,IDE,"enzyme activity, inhibitor, fluorescence",,IC50,1200 nM
CC/C=C\C/C=C\C/C=C\C/C=C\C/C=C\C/C=C\CCC(=O)O,"Nuclear receptor subfamily 4 group A member 2 (Homo sapiens, UniProt P43354)",binding,,Kd,30000 nM
Cc1ccc(C)c(OCCCC(C)(C)C(=O)O)c1,"Peroxisome proliferator-activated receptor alpha (PPARA, Homo sapiens, UniProt Q07869)","reporter gene, agonist, luciferase",,EC50,58000 nM
c1cncc(-c2cccc(Nc3nccc(NC4CCCCC4)n3)c2)c1,"Tyrosine-protein kinase JAK3, JH1 (JAK3, Homo sapiens, UniProt P52333)","binding, competition with immobilised ligand",,Kd,1300 nM
COC(=O)[C@H](Cc1c[nH]cn1)NC(=O)CN(CC(=O)NO)Cc1ccccc1,IDE,"enzyme activity, inhibitor, fluorescence",,IC50,3200 nM
Cc1cnc(-c2ccc(-c3ccc(NC(=O)Nc4c(F)cc(F)cc4F)cc3F)c3c2C(=O)NC3)[nH]1,"Serine/threonine-protein kinase 4 (STK4, Homo sapiens, UniProt Q13043)","binding, competition with immobilised ligand",,Kd,1.3 nM
Cc1cc(Nc2cc3ncccc3c(N[C@@H]3C[C@H]4CC[C@@H](C3)N4CCC#N)n2)n[nH]1,CSF1R,"binding, competition with immobilised ligand",,Kd,1100 nM
CCCC[C@@H]1NC(=O)[C@H](Cc2ccc(O)cc2)NC(=O)[C@@H]2CCCN2C(=O)[C@H](CC(=O)O)NC(=O)[C@H](C)NC(=O)[C@H](Cc2ccccc2)NC(=O)[C@@H]2CSCCC(=O)N3CN(CN(C3)C(=O)CCSC[C@@H](C(=O)N[C@@H](CNC(=O)Cn3cc(CCC(=O)NCCC(=O)N(C)CC(=O)N(C)CC(=O)N(C)CC(=O)N(C)CC(=O)N(C)CC(=O)N(C)CC(=O)N(C)CC(=O)N(C)CC(=O)N(C)CC(=O)N(C)CC(=O)N[C@H]4CSCCC(=O)N5CN6CN(C5)C(=O)CCSC[C@H](NC(=O)[C@@H](CC(=O)O)NC(=O)[C@H](Cc5cccc7ccccc57)NC(=O)[C@@H]5CCCN5C4=O)C(=O)N[C@@H](CCSC)C(=O)N[C@@H](CCCCNC(=N)N)C(=O)N[C@@H](CC(=O)O)C(=O)N[C@@H](Cc4c[nH]c5ccccc45)C(=O)N[C@@H](CO)C(=O)N[C@@H]([C@@H](C)O)C(=O)N4CCC[C@H]4C(=O)N4C[C@H](O)C[C@H]4C(=O)N[C@@H](Cc4c[nH]c5ccccc45)C(=O)N[C@H](C(N)=O)CSCCC6=O)nn3)C(N)=O)NC1=O)C(=O)CCSC[C@H](NC(C)=O)C(=O)N[C@@H](CC(C)(C)C)C(=O)N1CCC[C@H]1C(=O)N[C@@H](CCC(=O)O)C(=O)N[C@H](C)C(=O)N1CCC[C@H]1C(=O)N[C@@H](Cc1ccc(O)cc1)C(=O)N2,Tumor necrosis factor receptor superfamily member 9,"binding, SPR",,Kd,4.9 nM
COC(=O)[C@H](Cc1c[nH]cn1)NC(=O)CN(CCCc1ccccc1)CC(=O)O,IDE,"enzyme activity, inhibitor, fluorescence",,IC50,1000 nM
CNC(=O)c1cc2c(Oc3ccc(NC(=O)C4(C(=O)Nc5ccc(F)cc5)CC4)cc3)ccnc2cc1OC,CSF1R,"enzyme activity, inhibitor, radiometric",,IC50,11 nM
CCCC[C@@H]1NC(=O)[C@H](Cc2ccc(O)cc2)NC(=O)[C@@H]2CCCN2C(=O)[C@H](CC(=O)O)NC(=O)[C@H](C)NC(=O)[C@H](Cc2ccccc2)NC(=O)[C@@H]2CSCCC(=O)N3CN(CN(C3)C(=O)CCSC[C@@H](C(=O)N[C@@H](C)C(N)=O)NC1=O)C(=O)CCSC[C@H](NC(C)=O)C(=O)N[C@@H](CC(C)(C)C)C(=O)N1CCC[C@H]1C(=O)N[C@@H](CCC(=O)O)C(=O)N[C@H](CCCCNC(=O)CCc1cn(CCOCCOCCOCCOCCOCCC(=O)N[C@H]3CSCCC(=O)N4CN5CN(C4)C(=O)CCSC[C@H](NC(=O)[C@@H](CC(=O)O)NC(=O)[C@H](Cc4cccc6ccccc46)NC(=O)[C@@H]4CCCN4C3=O)C(=O)N[C@@H](CCSC)C(=O)N[C@@H](CCCCNC(=N)N)C(=O)N[C@@H](CC(=O)O)C(=O)N[C@@H](Cc3c[nH]c4ccccc34)C(=O)N[C@@H](CO)C(=O)N[C@@H]([C@@H](C)O)C(=O)N3CCC[C@H]3C(=O)N3C[C@H](O)C[C@H]3C(=O)N[C@@H](Cc3c[nH]c4ccccc34)C(=O)N[C@H](C(N)=O)CSCCC5=O)nn1)C(=O)N1CCC[C@H]1C(=O)N[C@@H](Cc1ccc(O)cc1)C(=O)N2,Tumor necrosis factor receptor superfamily member 9,"binding, SPR",,Kd,3.4 nM
Cc1cc2nc3c(=O)[nH]c(=O)nc-3n(C[C@H](O)[C@H](O)[C@H](O)COP(=O)(O)OP(=O)(O)OC[C@H]3O[C@@H](n4cnc5c(N)ncnc54)[C@H](O)[C@@H]3O)c2cc1C,"Heterogeneous nuclear ribonucleoprotein H3 (Homo sapiens, UniProt P31942)",binding,lysate,Kd,19 nM
